Compounds with a hit are over-represented: about 2.9% of the library has one in this group of screens.
Kir21 inh: inhibitors of mouse Kir2.1 inward-rectifier potassium channel | B-score at 10 µM | 0.85% of 310,000 active | HEK293-Kir2.1, FluxOR thallium flux fluorescence; active compounds read low | Inward rectifier potassium channel 2 (Mus musculus), P35561;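 active = fluorescence ratio B-score at or below minus 3 SD of library scores, with starting-brightness B-score within 2 SD, cut at about -4.2 in these data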;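 note: channel flux triggered by added potassium and thallium sulfate stimulus; B-score of peak minus minimum fluorescence over baseline after thallium stimulus; more negative B-score means stronger Kir2.1 block with less thallium influx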
TRPC4 inh: inhibitors of mouse TRPC4 channel, primary screen, Fluo4 calcium, HEK293 TRPC4beta/mu-opioid cells; Short transient receptor potential channel 4 (Mus musculus), Q9QUQ5; DAMGO-evoked Fluo4 calcium flux; active compounds read low; B-score at 10 µM; 0.39% of 300,000 active;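 active = B-score over 3 SD under the library average, no early fluorescence shift, positive overall ratio signal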
Target sequence (Q9QUQ5 whole entry, looked up): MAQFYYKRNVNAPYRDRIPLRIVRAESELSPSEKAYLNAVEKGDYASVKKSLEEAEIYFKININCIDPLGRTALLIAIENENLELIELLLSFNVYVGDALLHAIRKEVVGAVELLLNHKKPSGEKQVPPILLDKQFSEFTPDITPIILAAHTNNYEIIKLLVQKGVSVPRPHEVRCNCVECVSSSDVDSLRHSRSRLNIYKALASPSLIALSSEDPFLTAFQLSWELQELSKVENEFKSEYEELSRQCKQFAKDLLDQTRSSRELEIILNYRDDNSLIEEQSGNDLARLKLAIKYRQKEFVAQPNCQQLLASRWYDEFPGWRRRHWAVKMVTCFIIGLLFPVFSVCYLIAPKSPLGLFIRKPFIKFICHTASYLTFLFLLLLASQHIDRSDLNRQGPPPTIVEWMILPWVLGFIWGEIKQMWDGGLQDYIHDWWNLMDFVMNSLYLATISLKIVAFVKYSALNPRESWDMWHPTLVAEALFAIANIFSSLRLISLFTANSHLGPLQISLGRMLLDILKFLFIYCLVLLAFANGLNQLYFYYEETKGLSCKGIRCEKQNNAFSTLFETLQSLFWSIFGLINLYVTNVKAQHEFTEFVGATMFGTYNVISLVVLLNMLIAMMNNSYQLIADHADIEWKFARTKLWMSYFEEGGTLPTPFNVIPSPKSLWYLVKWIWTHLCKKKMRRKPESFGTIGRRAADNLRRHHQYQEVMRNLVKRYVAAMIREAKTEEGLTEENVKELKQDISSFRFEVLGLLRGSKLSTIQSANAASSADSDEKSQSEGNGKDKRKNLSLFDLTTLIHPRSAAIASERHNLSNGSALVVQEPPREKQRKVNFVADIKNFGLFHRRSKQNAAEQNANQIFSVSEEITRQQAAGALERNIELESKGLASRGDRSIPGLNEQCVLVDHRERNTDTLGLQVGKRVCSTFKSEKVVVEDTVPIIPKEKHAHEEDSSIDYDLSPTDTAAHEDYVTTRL
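Assay system: HEK293 cells with stable TRPC4beta plus mu-opioid receptor expression. Dosing: single dose. Measured by: Fluo4 Ca2+ flux fluorescence. Also added: DAMGO in two steps, submaximal then maximal. Read-out: B score from integrated Fluo4 fluorescence ratio.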
TRPC4 act: activators of mouse TRPC4 channel, primary screen, Fluo4 calcium, HEK293 TRPC4beta/mu-opioid cells; Fluo4 calcium fluorescence; active compounds read high; 0.49% of 310,000 active; B-score at 10 µM; AID 2237, 2010; Short transient receptor potential channel 4 (Mus musculus), Q9QUQ5;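 active = B-score above 5 SD of library B-scores, and initial fluorescence ratio not above library mean plus 5 SD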;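 note: positive B-score marks a calcium rise read as TRPC4 activation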
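Assay system: HEK293 stable line with TRPC4beta plus mu-opioid receptor. Times: dye 45 min RT, read 110 s. Measured by: kinetic Fluo4 calcium fluorescence. Measure: B score of integrated ratio. Controls: assay buffer as low control, maximal DAMGO as high control.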
TRPC6 act: mouse TRPC6 channel activators, primary screen, cell-based, HEK293, membrane potential dye; 0.13% of 310,000 active; B-score at 10 µM; HEK293-TRPC6 membrane potential dye fluorescence; active compounds read high; Short transient receptor potential channel 6 (Mus musculus), Q61143; AID 2550, 2010;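 active = B-score of the integrated fluorescence ratio above library mean plus 3 SD, and starting fluorescence ratio within library mean plus 5 SD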;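 note: higher score means more depolarization so channel activation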
TRPC4 potent: positive allosteric modulators of TRPC4, primary screen, cell-based, mouse TRPC4beta, HEK293 mu-opioid, Fluo-4 calcium; DAMGO EC20, Fluo-4 Ca2+ flux; active compounds read high; B-score at 10 µM; 0.42% of 310,000 active; AID 2227, 2009;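 active = B-score of calcium response area above 5 SD of library B-scores, with initial fluorescence ratio within 5 SD of library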;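 note: B-score of integrated fluorescence ratio over time as area under calcium response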
TRPC6 inhibitor: mouse TRPC6 channel inhibitors, primary screen, cell-based, HEK293, membrane potential dye | 1.1% of 310,000 active | B-score at 10 µM | Short transient receptor potential channel 6 (Mus musculus), Q61143 | AID 2553, 2010 | ACh-evoked depolarization; active compounds read low;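 active = B-score under library mean minus 3 SD, initial fluorescence not abnormally high, positive integrated signal ratio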;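 note: B-score derived from integrated fluorescence ratio over the kinetic read; more negative B-score means stronger inhibition of depolarization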
TRPC4 spec 2: second check of whether TRPC6 inhibitors also affect mouse TRPC4; 42% of 920 active; inhibition, % at 10 µM; AID 2776; HEK293 TRPC4/MOR, membrane potential dye fluorescence; channel activated by saturating DAMGO dose; shares compounds with TRPC6 inhibitor;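 active = compounds whose fluorescence signal differed from control wells by over 3 SD, either direction, in both duplicate plates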
TRPC4 spec: mouse TRPC4 modulation by TRPC6 hits, confirmation, selectivity assay for TRPC6 inhibitor project, cell-based, HEK293 TRPC4/mu-opioid, membrane potential dye; shares compounds with TRPC6 inhibitor; membrane potential fluorescence; activity change, negative = inhibition, % at 10 µM; 61% of 920 active;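 active = rise or fall in signal beyond 3 SD of buffer-only wells in both replicate plates, either sign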;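 note: integrated kinetic ratio of fluorescence range over baseline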
HEK293 MPD ctr 2-1: nonspecific membrane potential effects, parental HEK293, confirmation, counter-screen for TRPC6 inhibitor project, cell-based, second counter screen. 31% of 920 active. shares compounds with TRPC6 inhibitor. parental HEK293 membrane potential dye fluorescence; maximal acetylcholine challenge after compound addition. AID 2779, 2010. signal change vs control, % at 10 µM;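 active = membrane potential signal moving either way by over 3 SD of the maximum-effect control, in both duplicate plates, meaning non-specific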
HEK293 MPD ctr-1: membrane potential modulation in parental HEK293, confirmation, counter-screen for TRPC6 inhibitor project, cell-based | shares compounds with TRPC6 inhibitor | parental HEK293 membrane potential dye fluorescence | membrane potential signal change, % at 10 µM | 60% of 920 active;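 active = membrane potential signal shifting up or down by more than 3 SD of buffer-only wells, on both duplicate plates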
HEK293 MPD ctr-2: parental HEK293 membrane potential modulation, confirmation, counter-screen for TRPC6 modulator project, cell-based. shares compounds with TRPC6 inhibitor. membrane potential dye fluorescence. membrane potential signal change, % at 10 µM. 51% of 2,400 active;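 active = membrane potential signal moves up or down beyond 5 SD from buffer-only wells, on both duplicate plates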
HEK293 MPD ctr 2-2: second check of TRPC6 modulator effects in parental HEK293 cells; 14% of 2,400 active; shares compounds with TRPC6 inhibitor; membrane potential dye fluorescence; after compound, maximal acetylcholine stimulation; inhibition, % at 10 µM;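 active = membrane potential signal drops by more than 5 SD from the mean control signal, in both duplicate plates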;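 note: plate controls were acetylcholine ECmax control wells for no effect and buffer only wells for full effect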
TRPC4 ctr mod: TRPC4 modulation by TRPC6 hit compounds, confirmation, selectivity assay for TRPC6 modulator project, cell-based, HEK293 TRPC4/mu-opioid, membrane potential dye, mouse | percent change from control (negative = decrease, positive = increase), % at 10 µM | 69% of 2,400 active | AID 488927, 2010 | membrane potential fluorescence | shares compounds with TRPC6 inhibitor;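 active = membrane potential signal moved up or down beyond 5 SD of buffer control wells, in both duplicate plates, actives on both sides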;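 note: plate controls were assay buffer wells for no effect and DAMGO maximal-effect wells for full effect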
TRPC4/MOR inh 2: mouse TRPC4 off-target activity of TRPC6 modulators, second screen | AID 488928 | HEK293 TRPC4/mu-opioid, membrane potential dye fluorescence; stimulated with maximal-effect DAMGO | inhibition, % at 10 µM | shares compounds with TRPC6 inhibitor | 55% of 2,400 active;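 active = drop in membrane potential signal beyond 5 SD of the control wells in both duplicate plates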;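 note: TRPC4 counter screen for TRPC6 hits run under conditions tuned for TRPC6 not TRPC4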
TRPC6 inh conf: mouse TRPC6 channel inhibitors, confirmation, HEK293 cells, membrane potential dye, duplicate; shares compounds with TRPC6 inhibitor; ACh-evoked depolarization; inhibition, % at 10 µM; 43% of 3,300 active; AID 488960, 2010;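 active = fluorescence ratio falls more than 5 SD below the full-stimulation control mean, in both duplicate runs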;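 note: integrated fluorescence ratio of peak minus minimum over baseline after agonist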
TRPC6 act confirm: mouse TRPC6 channel activators, confirmation, HEK293 cells, membrane potential dye, duplicate | shares compounds with TRPC6 inhibitor | HEK293-TRPC6 membrane potential dye fluorescence, FDSS | activation, % at 10 µM | 11% of 2,800 active | AID 488961, 2010;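 active = ratio signal rise beyond 5 SD above unstimulated control wells' mean, seen in both duplicate runs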;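 note: plate controls were buffer EC0 wells for no effect and acetylcholine ECmax response for full effect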
* = called active by the depositor.

CCN(CC)CCCNC(=O)c1cc2nc3c(c(C(F)(F)F)n2n1)CCc1ccccc1-3 was read as Kir21 inh 0.8, TRPC4 inh inactive, TRPC4 act inactive, TRPC6 act inactive, TRPC4 potent inactive, TRPC6 inhibitor -6.7*, TRPC4 spec 2 65%*, TRPC4 spec inactive, HEK293 MPD ctr 2-1 inactive, HEK293 MPD ctr-1 0.8%*, TRPC6 inh conf inactive and TRPC6 act confirm inactive.
Screening OCCCNc1c2ccccc2nc2ccccc12 returned Kir21 inh -1.3, TRPC4 inh -6*, TRPC4 act inactive, TRPC6 act inactive, TRPC4 potent inactive, TRPC6 inhibitor -6.1*, HEK293 MPD ctr-2 -231%*, HEK293 MPD ctr 2-2 inactive, TRPC4 ctr mod -36%*, TRPC4/MOR inh 2 46%*, TRPC6 inh conf 37%* and TRPC6 act confirm inactive.
COc1ccc(C(=O)N2CCC3(CC2)NCCc2[nH]cnc23)cc1 was read as Kir21 inh 0.7, TRPC4 inh inactive, TRPC4 act inactive, TRPC6 act inactive, TRPC4 potent inactive and TRPC6 inhibitor inactive.
For CN(CC(=O)Nc1cccc(F)c1)C(=O)c1ccc(N2CCOCC2)c([N+](=O)[O-])c1 the results were Kir21 inh 1.4, TRPC4 inh inactive, TRPC4 act inactive, TRPC6 act inactive, TRPC4 potent inactive, TRPC6 inhibitor -7*, HEK293 MPD ctr-2 inactive, HEK293 MPD ctr 2-2 inactive, TRPC4 ctr mod 92%*, TRPC4/MOR inh 2 76%*, TRPC6 inh conf inactive and TRPC6 act confirm inactive.
Screening COc1ccc(CCn2c(=N)c(C(=O)NCCN3CCOCC3)cc3c(=O)n4cccc(C)c4nc32)cc1OC returned Kir21 inh 0.83, TRPC4 inh inactive, TRPC4 act inactive, TRPC6 act inactive, TRPC4 potent inactive and TRPC6 inhibitor inactive.
Screening ONC(=Nc1ccc(Cl)cc1)c1ccccc1 returned Kir21 inh 0.16, TRPC4 inh inactive, TRPC4 act inactive, TRPC6 act inactive, TRPC4 potent inactive and TRPC6 inhibitor inactive.
CCc1ccc(/C(C)=N/NC(=O)CNC(=O)/C=C/c2ccco2)cc1 was read as Kir21 inh 0.68, TRPC4 inh inactive, TRPC4 act inactive, TRPC6 act inactive, TRPC4 potent inactive and TRPC6 inhibitor inactive.
Screening Cc1c(CN(C)C)c2c(n1Cc1ccccc1)C(=O)c1ccccc1-2 returned Kir21 inh -0.94, TRPC4 inh -6*, TRPC4 act inactive, TRPC6 act inactive, TRPC4 potent inactive, TRPC6 inhibitor -7*, HEK293 MPD ctr-2 -174%*, HEK293 MPD ctr 2-2 inactive, TRPC4 ctr mod -33%*, TRPC4/MOR inh 2 78%*, TRPC6 inh conf 44%* and TRPC6 act confirm inactive.
`COC(=O)N1CCN(c2ccc(Cl)c(Cl)c2)CC1` gave Kir21 inh -0.48, TRPC4 inh inactive, TRPC4 act inactive, TRPC6 act inactive, TRPC4 potent inactive, TRPC6 inhibitor -6.3*, HEK293 MPD ctr-2 inactive, HEK293 MPD ctr 2-2 inactive, TRPC4 ctr mod 8.0%*, TRPC4/MOR inh 2 37%*, TRPC6 inh conf inactive and TRPC6 act confirm inactive.
Screening Oc1ccc(Cl)cc1Cc1cc(Cl)ccc1O returned Kir21 inh -6*, TRPC4 inh inactive, TRPC4 act inactive, TRPC6 act inactive, TRPC4 potent inactive, TRPC6 inhibitor -5.1*, HEK293 MPD ctr-2 inactive, HEK293 MPD ctr 2-2 69%*, TRPC4 ctr mod -12%*, TRPC4/MOR inh 2 63%*, TRPC6 inh conf 66%* and TRPC6 act confirm inactive.
`c1ccc2cc(OCCOCCOc3ccc4ccccc4c3)ccc2c1` gave Kir21 inh -0.73, TRPC4 inh inactive, TRPC4 act inactive, TRPC6 act inactive, TRPC4 potent inactive and TRPC6 inhibitor inactive.

Source: PubChem BioAssay
